KCNQ1 act = human KCNQ1 channel potentiation or activation; P51787; CHO-K1 KCNQ1, thallium flux FluxOR fluorescence; hits give high values; B-score at 10 µM; 310,000 tested, 0.35% active; AID 2648;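 active = fluorescence ratio B-score, a plate-corrected score, at least three library SD, with initial intensity B-score within 5 SD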
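Assay system: stable KCNQ1 CHO-K1 line; medium: assay buffer, equal DMSO in all wells; timing: 90 min dye loading and 20 min compound exposure, both at room temperature; technique: kinetic FluxOR thallium fluorescence, 10-s 1-Hz baseline, 110-s post-stimulus read; read-out basis: B score of baseline-normalized fluorescence ratio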
KCNK9 inh = blocks the human KCNK9 two-pore domain potassium channel | 310,000 tested, 1.2% active | HEK293 KCNK9, FluxOR thallium flux fluorescence; hits give low values | Q9NPC2 | B-score at 10 µM;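 active = ratio B-score over 3 SD below the library mean, with starting fluorescence within 5 SD of its mean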;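 also: negative B-score means less thallium flux so channel inhibition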
hERG protect = shields human hERG channel from block by proarrhythmic agents; CHO-hERG, FluxOR thallium flux, dofetilide IC70 present; activation (rescue from dofetilide block), less the hit threshold, % at 10 µM; AID 1511; 310,000 tested, 0.51% active; Q12809;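 active = activation above the mean of controls blocked by dofetilide plus 5 SD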;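 also: thallium influx through hERG after potassium depolarization seen as dye fluorescence rise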
KCNQ1 inh = inhibitors of human KCNQ1 potassium channel | B-score at 10 µM | AID 2642 | 310,000 tested, 1.3% active | CHO-K1 KCNQ1, FluxOR thallium flux fluorescence; hits give high values;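 active = compounds whose thallium flux B-score, printed positive for inhibition, exceeds three library SD while starting fluorescence stays within three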;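 also: channel opened by potassium depolarization with thallium stimulus after 20 min compound exposure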
KCNK3 block = human KCNK3 channel inhibition, primary screen | O14649 | CHO-KCNK3 thallium flux, FluxOR fluorescence; hits give low values | B-score at 10 µM | 340,000 tested, 0.84% active | AID 602410;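 active = B-score under library mean minus 4 SD, starting fluorescence ratio at most library mean plus 5 SD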;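 also: more negative B-score means stronger inhibition of thallium flux through KCNK3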
Target sequence (O14649 whole entry, looked up): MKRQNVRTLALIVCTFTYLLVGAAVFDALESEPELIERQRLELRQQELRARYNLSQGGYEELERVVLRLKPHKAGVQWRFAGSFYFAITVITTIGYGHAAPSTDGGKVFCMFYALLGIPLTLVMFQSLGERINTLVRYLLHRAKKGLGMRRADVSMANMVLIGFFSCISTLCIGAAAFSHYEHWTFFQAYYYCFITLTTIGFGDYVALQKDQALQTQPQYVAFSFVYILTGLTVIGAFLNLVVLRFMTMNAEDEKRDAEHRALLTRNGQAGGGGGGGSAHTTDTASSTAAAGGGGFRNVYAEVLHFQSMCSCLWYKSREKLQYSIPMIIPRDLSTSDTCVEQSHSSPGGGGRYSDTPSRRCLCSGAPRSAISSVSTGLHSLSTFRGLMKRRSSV
KCNK3 inh conf = human KCNK3 channel inhibition, confirmation assay; shares compounds with KCNK3 block; CHO-KCNK3 thallium flux, FluxOR fluorescence; 0% buffer, 100% carvedilol maximal block; ratio percent of control, % at 10 µM; 2,400 tested, 99% active;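 active = ratio percent of control, averaged over triplicates, above buffer control mean plus 5 SD, cut at about 64% in these data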;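 also: ratio is the fluorescence rise from min to max over baseline after thallium stimulus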
KCNK3 noninduced = activity in cells without induced KCNK3 expression; non-induced KCNK3 parental cells, FluxOR thallium flux; hits give low values; shares compounds with KCNK3 block; thallium flux ratio (lower = more inhibition) at 10 µM; 2,400 tested, 40% active;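 active = thallium flux ratio, averaged over three wells, more than 5 SD below the buffer control mean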;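 also: host cells are CHO cells without KCNK3 induction; ratio is peak minus trough fluorescence over baseline then normalized to buffer controls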
* = called active by the depositor; i = inactive; · = not tested or not shown. Shown are actives, neighbours in structure and some others; about 3.1% of the full set was active somewhere.

SMILES	KCNQ1 act	KCNK9 inh	hERG protect	KCNQ1 inh	KCNK3 block	KCNK3 inh conf	KCNK3 noninduced
Cc1ccccc1OCC(=O)N1CCCCCCC1	i	i	-12	i	i	·	·
O=C(CSc1nnc2ccccn12)c1ccc(Cl)cc1	i	i	-14	i	i	·	·
Nn1c(SCc2cccc(F)c2)nnc1-c1ccncc1	i	i	-10	i	i	·	·
CC1=NN(C(=O)CSCc2ccccc2)C(O)(c2ccc(F)cc2)C1 (stereo not drawn)	i	-6.9*	-5	i	-9.2*	95*	i
COc1cccc(/C=C2\SC(=O)N(CCC(=O)N3CCCCC3CCO)C2=O)c1 (stereo not drawn)	i	i	-12	i	-11*	78*	i
O=C(CSc1nc(-c2ccc(F)cc2)cs1)N1CCN(C(=O)c2ccco2)CC1	i	i	-17	i	i	·	·
CC(=O)Oc1c(/C=C(\C#N)C(N)=O)[nH]c2ccccc12	i	i	-12	i	-9*	101*	0.14*
CCOc1nc(CC(C)C)c2c(c1C#N)CC(C)(C)OC2	i	i	-14	i	-9*	111*	i
COC(=O)C1=C(C)NC(=O)C1(NS(=O)(=O)c1ccc(NC(C)=O)cc1)C(F)(F)F (stereo not drawn)	i	i	-8	i	i	·	·
COc1ccc(Nc2nnc(SC(C(=O)Nc3cc(C)ccc3C)c3ccccc3)s2)cc1 (stereo not drawn)	i	i	-14	i	i	·	·
O=C(COC(=O)c1cc(Br)ccc1O)Nc1cc(S(=O)(=O)N2CCCC2)ccc1Cl	i	-6.6*	-21	i	-9.5*	96*	i
